pIC50: −log10 of the molar value. Blank lines part the entries; values can stand above or below the molecule they belong to.
Experiments:
Homo sapiens = species on record: Homo sapiens; assay: In vitro cytotoxic activity against human colon adenocarcinoma (HT-29).; type: functional
In short: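 HT29 cells were seeded at 2.5 × 10^4 cells/mL of medium and drug solutions were added. Exposure lasted 144 h. IC50 is the drug concentration inhibiting cell growth by 50%. Assays were run in triplicate.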

[1] = Apparent equilibrium constant for DNA binding (G-C); type: ADME
In short: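 Ethidium displacement at pH 7.0 in buffer of 10 mM Na2HPO4, 10 mM NaH2PO4, 1 mM EDTA with 1.26 μM ethidium bromide and 1 μM CT-DNA, [poly(dA-dT)]2 or [poly(dG-dC)]2. Drug stock (~5 mM in DMSO) added serially. Fluorescence read at 20 °C, excitation 546 nm, emission 595 nm. C50 is the mean of three determinations. Kapp = 1.26/C50 × 10^7.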

OVCAR-4 [2] = assay: Percent growth of ovarian OVCAR-4 cell line at compound concentration 10e-5 was determined; type: functional, Homo sapiens
In short: (§1)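 Cells in the NCI panel were exposed for 48 h to 10^-8, 10^-6 and 10^-4 or 10^-5 M drug. Growth is given as percent of untreated control (100%). Negative values are the percent of cells killed relative to the initial cell number.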

DU-145 [3] = assay: Percent growth of prostate DU-145 cell line at compound concentration 10e-8 was determined; type: functional, Homo sapiens; in short: as §1
LOX IMVI [4] = assay: Percent growth of melanoma LOX IMVI cell line at compound concentration 10e-6 was determined; type: functional, Homo sapiens; in short: as §1
LOX IMVI [5] = assay: Percent growth of melanoma LOX IMVI cell line at compound concentration 10e-5 was determined; type: functional, Homo sapiens; in short: as §1
786-0 [6] = assay: Percent growth of renal 786-0 cell line at compound concentration 10e-8 was determined; type: functional, Homo sapiens; in short: as §1
DU-145 [7] = assay: Percent growth of prostate DU-145 cell line at compound concentration 10e-5 was determined; type: functional, Homo sapiens; in short: as §1
786-0 [8] = assay: Percent growth of renal 786-0 cell line at compound concentration 10e-5 was determined; type: functional, Homo sapiens; in short: as §1
OVCAR-4 [9] = assay: Percent growth of ovarian OVCAR-4 cell line at compound concentration 10e-8 was determined; type: functional, Homo sapiens; in short: as §1
RPMI-8226 [10] = assay: Percent growth of leukemia RPMI-8226 cell line at compound concentration 10e-5 was determined; type: functional, Homo sapiens; in short: as §1
HCT-116 [11] = assay: Percent growth of colon HCT116 cell line at compound concentration 10e-8 was determined; type: functional, Homo sapiens; in short: as §1
LOX IMVI [12] = assay: Percent growth of melanoma LOX IMVI cell line at compound concentration 10e-8 was determined; type: functional, Homo sapiens; in short: as §1
SNB-19 [13] = assay: Percent growth of CNS SNB-19 cell line at compound concentration 10e-5 was determined; type: functional, Homo sapiens; in short: as §1
SNB-19 [14] = assay: Percent growth of CNS SNB-19 cell line at compound concentration 10e-6 was determined; type: functional, Homo sapiens; in short: as §1
RPMI-8226 [15] = assay: Percent growth of leukemia RPMI-8226 cell line at compound concentration 10e-8 was determined; type: functional, Homo sapiens; in short: as §1
RPMI-8226 [16] = assay: Percent growth of leukemia RPMI-8226 cell line at compound concentration 10e-6 was determined; type: functional, Homo sapiens; in short: as §1
OVCAR-4 [17] = assay: Percent growth of ovarian OVCAR-4 cell line at compound concentration 10e-6 was determined; type: functional, Homo sapiens; in short: as §1
NCI-H460 [18] = assay: Percent growth of lung-NSC NCI-H460 cell line at compound concentration 10e-6 was determined; type: functional, Homo sapiens; in short: as §1
NCI-H460 [19] = assay: Percent growth of lung-NSC NCI-H460 cell line at compound concentration 10e-5 was determined; type: functional, Homo sapiens; in short: as §1
786-0 [20] = assay: Percent growth of renal 786-0 cell line at compound concentration 10e-6 was determined; type: functional, Homo sapiens; in short: as §1
SNB-19 [21] = assay: Percent growth of CNS SNB-19 cell line at compound concentration 10e-8 was determined; type: functional, Homo sapiens; in short: as §1
HCT-116 [22] = assay: Percent growth of colon HCT116 cell line at compound concentration 10e-5 was determined; type: functional, Homo sapiens; in short: as §1
HCT-116 [23] = assay: Percent growth of colon HCT116 cell line at compound concentration 10e-6 was determined; type: functional, Homo sapiens; in short: as §1
MCF7 [24] = assay: Percent growth of breast MCF-7 cell line at compound concentration 10e-8 was determined; type: functional, Homo sapiens; in short: as §1
DU-145 [25] = assay: Percent growth of prostate DU-145 cell line at compound concentration 10e-6 was determined; type: functional, Homo sapiens; in short: as §1
NCI-H460 [26] = assay: Percent growth of lung-NSC NCI-H460 cell line at compound concentration 10e-8 was determined; type: functional, Homo sapiens; in short: as §1
MCF7 [27] = assay: Percent growth of breast MCF-7 cell line at compound concentration 10e-6 was determined; type: functional, Homo sapiens; in short: as §1
MCF7 [28] = assay: Percent growth of breast MCF-7 cell line at compound concentration 10e-5 was determined; type: functional, Homo sapiens; in short: as §1
RPMI-8226 [29] = assay: Percent growth of leukemia RPMI-8226 cell line at compound concentration 10e-4 was determined; type: functional, Homo sapiens; in short: as §1
786-0 [30] = assay: Percent growth of renal 786-0 cell line at compound concentration 10e-4 was determined; type: functional, Homo sapiens; in short: as §1
MCF7 [31] = assay: Percent growth of breast MCF-7 cell line at compound concentration 10e-4 was determined; type: functional, Homo sapiens; in short: as §1
OVCAR-4 [32] = assay: Percent growth of ovarian OVCAR-4 cell line at compound concentration 10e-4 was determined; type: functional, Homo sapiens; in short: as §1
NCI-H460 [33] = assay: Percent growth of lung-NSC NCI-H460 cell line at compound concentration 10e-4 was determined; type: functional, Homo sapiens; in short: as §1
HCT-116 [34] = assay: Percent growth of colon HCT116 cell line at compound concentration 10e-4 was determined; type: functional, Homo sapiens; in short: as §1
SNB-19 [35] = assay: Percent growth of CNS SNB-19 cell line at compound concentration 10e-4 was determined; type: functional, Homo sapiens; in short: as §1
LOX IMVI [36] = assay: Percent growth of melanoma LOX IMVI cell line at compound concentration 10e-4 was determined; type: functional, Homo sapiens; in short: as §1
DU-145 [37] = assay: Percent growth of prostate DU-145 cell line at compound concentration 10e-4 was determined; type: functional, Homo sapiens; in short: as §1

K app [1]: 8.8e+06 M⁻¹
Structure (SMILES): COc1ccc2nc3c(C(=O)NCCN(C)C)ccc(NCCN(C)CCNc4ccc(C(=O)NCCN(C)C)c5nc6ccc(OC)cc6c(O)c45)c3c(O)c2c1
pIC50 (Homo sapiens): 5.48

Structure (SMILES): CN(C)CCNc1ccc(C(=O)NCCN(C)CCNC(=O)c2ccc(NCCN(C)C)c3c(O)c4cc(O)ccc4nc23)c2nc3ccc(O)cc3c(O)c12
pIC50 (Homo sapiens): 5.05

Structure (SMILES): CN(C)CCNc1ccc(C(=O)NCCCN(C)CCCNC(=O)c2ccc(NCCN(C)C)c3cc4ccccc4nc23)c2nc3ccccc3cc12
pIC50 (Homo sapiens): 6.64

Structure (SMILES): CN(C)CCNc1ccc(C(=O)NCCN(C)CCNC(=O)c2ccc(NCCN(C)C)c3cc4ccccc4nc23)c2nc3ccccc3cc12
pIC50 (Homo sapiens): 5.70

K app [1]: 3.8e+07 M⁻¹
Structure (SMILES): CN(C)CCNC(=O)c1ccc(NCCN(C)CCNc2ccc(C(=O)NCCN(C)C)c3nc4ccccc4c(O)c23)c2c(O)c3ccccc3nc12
pIC50 (Homo sapiens): 6.39

Structure (SMILES): COc1ccc2nc3c(C(=O)NCCN(C)CCNC(=O)c4ccc(NCCN(C)C)c5c(O)c6cc(OC)ccc6nc45)ccc(NCCN(C)C)c3c(O)c2c1
pIC50 (Homo sapiens): 6.05

K app [1]: 7.5e+07 M⁻¹
Structure (SMILES): CN(C)CCNC(=O)c1ccc(NCCCN(C)CCCNc2ccc(C(=O)NCCN(C)C)c3nc4ccccc4c(O)c23)c2c(O)c3ccccc3nc12
Growth (OVCAR-4 [2]): -74%
Growth (DU-145 [3]): 11%
Growth (LOX IMVI [4]): -65%
Growth (LOX IMVI [5]): -93%
Growth (786-0 [6]): 30%
Growth (DU-145 [7]): -72%
Growth (786-0 [8]): -98%
Growth (OVCAR-4 [9]): 46%
Growth (RPMI-8226 [10]): -49%
pIC50 (Homo sapiens): 9.37
Growth (HCT-116 [11]): 20%
Growth (LOX IMVI [12]): 30%
Growth (SNB-19 [13]): -55%
Growth (SNB-19 [14]): -20%
Growth (RPMI-8226 [15]): 16%
Growth (RPMI-8226 [16]): -37%
Growth (OVCAR-4 [17]): -47%
Growth (NCI-H460 [18]): -52%
Growth (NCI-H460 [19]): -90%
Growth (786-0 [20]): -26%
Growth (SNB-19 [21]): 38%
Growth (HCT-116 [22]): -96%
Growth (HCT-116 [23]): -35%
Growth (MCF7 [24]): 22%
Growth (DU-145 [25]): -31%
Growth (NCI-H460 [26]): 12%
Growth (MCF7 [27]): -6%
Growth (MCF7 [28]): -86%

K app [1]: 9.4e+07 M⁻¹
Structure (SMILES): CN(C)CCNC(=O)c1ccc(NCCCN(C)CCCNc2ccc(C(=O)NCCN(C)C)c3nc4ccccc4cc23)c2cc3ccccc3nc12
pIC50 (Homo sapiens): 7.33

Structure (SMILES): COc1ccc2nc3c(C(=O)NCCCN(C)CCCNC(=O)c4ccc(NCCN(C)C)c5c(O)c6cc(OC)ccc6nc45)ccc(NCCN(C)C)c3c(O)c2c1
Growth (RPMI-8226 [29]): -44%
Growth (DU-145 [3]): 25%
Growth (LOX IMVI [4]): -2%
Growth (786-0 [30]): -98%
Growth (786-0 [6]): 28%
Growth (MCF7 [31]): -85%
Growth (OVCAR-4 [32]): -96%
Growth (OVCAR-4 [9]): 38%
pIC50 (Homo sapiens): 8.70
Growth (HCT-116 [11]): 17%
Growth (LOX IMVI [12]): 31%
Growth (SNB-19 [14]): 3%
Growth (RPMI-8226 [15]): 4%
Growth (RPMI-8226 [16]): -36%
Growth (OVCAR-4 [17]): -21%
Growth (NCI-H460 [18]): -10%
Growth (NCI-H460 [33]): -90%
Growth (HCT-116 [34]): -97%
Growth (786-0 [20]): 1%
Growth (SNB-19 [35]): -85%
Growth (SNB-19 [21]): 38%
Growth (LOX IMVI [36]): -73%
Growth (HCT-116 [23]): -23%
Growth (MCF7 [24]): 18%
Growth (DU-145 [37]): -77%
Growth (DU-145 [25]): -25%
Growth (NCI-H460 [26]): 9%
Growth (MCF7 [27]): 0%

Structure (SMILES): CN(C)CCNC(=O)c1ccc(NCCN(C)C)c2c(O)c3cc([N+](=O)[O-])ccc3nc12
pIC50 (Homo sapiens): 6.72

Structure (SMILES): CN(CCNC(=O)c1ccc(Cl)c2c(O)c3ccccc3nc12)CCNC(=O)c1ccc(Cl)c2c(O)c3ccccc3nc12
pIC50 (Homo sapiens): 5.26

K app [1]: 7.4e+07 M⁻¹
Structure (SMILES): CN(C)CCNC(=O)c1ccc(NCCCN(C)CCCNc2ccc(C(=O)NCCN(C)C)c3nc4ccc(O)cc4c(O)c23)c2c(O)c3cc(O)ccc3nc12
pIC50 (Homo sapiens): 5.16

Structure (SMILES): O=C1c2c(O)ccc(O)c2C(=O)c2c(NCCNCCO)ccc(NCCNCCO)c21 [MITOXANTRONE]
pIC50 (Homo sapiens): 8.00

— ChEMBL document CHEMBL1144932, “Design, synthesis, and biological properties of new bis(acridine-4-carboxamides) as anticancer agents” (J Med Chem, 2003)
